Reference: ChEMBL document CHEMBL4152271, “Polypharmacological profile of 1,2-dihydro-2-oxo-pyridine-3-carboxamides in the endocannabinoid system” (Eur J Med Chem, 2018)
The source made the active and inactive calls. No cut-off for these calls is given here.

Molecular target: T1, Monoglyceride lipase (Homo sapiens, UniProt Q99685)
T1 sequence (Q99685 whole entry): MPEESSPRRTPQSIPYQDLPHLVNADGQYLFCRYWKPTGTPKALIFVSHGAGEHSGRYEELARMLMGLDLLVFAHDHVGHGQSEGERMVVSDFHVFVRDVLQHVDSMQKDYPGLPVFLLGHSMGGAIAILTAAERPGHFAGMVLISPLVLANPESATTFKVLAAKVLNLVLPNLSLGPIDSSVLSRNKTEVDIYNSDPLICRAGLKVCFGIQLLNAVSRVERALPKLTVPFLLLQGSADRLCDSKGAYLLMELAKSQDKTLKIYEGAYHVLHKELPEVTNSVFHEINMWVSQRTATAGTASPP
Experiment: Inhibition of MAGL in human U937 cells using 2-OG containing […] as substrate preincubated for 30 mins followed by substrate addition and measured after 15 mins by liquid scintillation spectroscopic method
Assay type: cell-based
In short: (§1)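 U937 cell homogenate (100 µg) in 10 mM Tris-HCl, 1 mM EDTA, pH 8, 0.1% fatty acid-free BSA. Compound at 10 µM screening concentration, 30 min at 37 °C. FAAH: 100 nM AEA with 1 nM [³H]AEA tracer. MAGL: 1 µM 2-OG with 1 nM tritiated tracer. Both 15 min at 37 °C, stopped with CHCl₃:MeOH (1:1), aqueous phase counted.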

Structure (SMILES)	IC50 [µM]
O=C(NC1CCCCCC1)c1c(-c2ccccc2)ccn(Cc2ccc(F)cc2)c1=O	> 10
O=C(NC1CCCCCC1)c1c(-c2ccccc2)c(Br)cn(Cc2ccc(F)cc2)c1=O	> 10
Cc1c(-c2ccccc2)cn(Cc2ccc(F)cc2)c(=O)c1C(=O)NC1CCCCCC1	> 10

Molecular target: T2, Cannabinoid receptor 1 (Homo sapiens, UniProt P21554)
Experiment: Displacement of [3H]-CP55940 from human CB1 receptor expressed in CHO cell membranes after 90 mins

T2 sequence (P21554 whole entry): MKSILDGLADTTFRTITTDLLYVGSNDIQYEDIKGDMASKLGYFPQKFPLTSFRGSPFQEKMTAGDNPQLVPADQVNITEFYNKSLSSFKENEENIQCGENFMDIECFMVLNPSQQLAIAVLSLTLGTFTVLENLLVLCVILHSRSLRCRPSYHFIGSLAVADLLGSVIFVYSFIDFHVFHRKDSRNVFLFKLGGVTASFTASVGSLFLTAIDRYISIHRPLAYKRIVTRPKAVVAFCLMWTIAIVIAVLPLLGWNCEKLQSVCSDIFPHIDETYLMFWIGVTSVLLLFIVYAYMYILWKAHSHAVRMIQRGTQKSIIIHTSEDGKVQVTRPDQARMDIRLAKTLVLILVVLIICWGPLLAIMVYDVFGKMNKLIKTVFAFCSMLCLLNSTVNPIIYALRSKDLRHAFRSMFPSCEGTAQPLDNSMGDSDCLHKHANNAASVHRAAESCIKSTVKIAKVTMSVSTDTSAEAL

Structure (SMILES)	Ki [µM]
O=C(NC1CCCCCC1)c1c(-c2ccccc2)ccn(Cc2ccc(F)cc2)c1=O	> 10
O=C(NC1CCCCCC1)c1c(-c2ccccc2)c(Br)cn(Cc2ccc(F)cc2)c1=O	> 10
Cc1c(-c2ccccc2)cn(Cc2ccc(F)cc2)c(=O)c1C(=O)NC1CCCCCC1	0.0231

Molecular target: T3, Cannabinoid receptor 2 (Homo sapiens, UniProt P34972)
Experiment: Displacement of [3H]-CP55940 from human CB2 receptor expressed in CHO cell membranes after 90 mins
In short: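 Membranes expressing hCB1 or hCB2 (stably transfected CHO) in 50 mM Tris-HCl, 2.5 mM EDTA, 5 mM MgCl₂, 0.5% fatty acid-free BSA, pH 7.4. Nonspecific binding with 10 µM […]. GF/B filtration, radioactivity counted, Ki derived. Mean ± SD, at least 3 experiments in triplicate.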

T3 sequence (P34972 whole entry): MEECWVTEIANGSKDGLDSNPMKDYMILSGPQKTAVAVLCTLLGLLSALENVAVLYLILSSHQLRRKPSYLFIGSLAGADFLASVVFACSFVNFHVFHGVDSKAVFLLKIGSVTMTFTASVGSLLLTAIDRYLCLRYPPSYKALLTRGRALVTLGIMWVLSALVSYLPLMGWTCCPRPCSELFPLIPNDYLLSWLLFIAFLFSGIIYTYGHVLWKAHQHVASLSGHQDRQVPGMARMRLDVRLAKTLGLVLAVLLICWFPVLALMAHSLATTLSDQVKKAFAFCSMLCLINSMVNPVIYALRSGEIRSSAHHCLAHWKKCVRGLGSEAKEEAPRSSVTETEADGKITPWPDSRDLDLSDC

Structure (SMILES)	Ki [nM]
O=C(NC1CCCCCC1)c1c(-c2ccccc2)ccn(Cc2ccc(F)cc2)c1=O	187
O=C(NC1CCCCCC1)c1c(-c2ccccc2)c(Br)cn(Cc2ccc(F)cc2)c1=O	437
Cc1c(-c2ccccc2)cn(Cc2ccc(F)cc2)c(=O)c1C(=O)NC1CCCCCC1	6.9

Organism: Homo sapiens
Experiment: Selectivity ratio of Ki for human CB1 receptor to Ki for human CB2 receptor
In short: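 Membranes expressing hCB1 or hCB2 (stably transfected CHO) in 50 mM Tris-HCl, 2.5 mM EDTA, 5 mM MgCl₂, 0.5% fatty acid-free BSA, pH 7.4. Incubated with compound and 0.5 nM [³H]CP55,940 for 90 min at 30 °C. Nonspecific binding with 10 µM […]. GF/B filtration, radioactivity counted, Ki derived. Mean ± SD, at least 3 experiments in triplicate.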

Structure (SMILES)	Ratio Ki
O=C(NC1CCCCCC1)c1c(-c2ccccc2)ccn(Cc2ccc(F)cc2)c1=O	2 to 54
O=C(NC1CCCCCC1)c1c(-c2ccccc2)c(Br)cn(Cc2ccc(F)cc2)c1=O	2 to 54
Cc1c(-c2ccccc2)cn(Cc2ccc(F)cc2)c(=O)c1C(=O)NC1CCCCCC1	2 to 54

Molecular target: T2, Cannabinoid receptor 1
Experiment: Agonist activity at human CB1 receptor expressed in CHO cell membranes after 90 mins by [35S]GTPgammaS binding assay
Assay type: functional, cell-based

Structure (SMILES)	EC50 [nM]
Cc1c(-c2ccccc2)cn(Cc2ccc(F)cc2)c(=O)c1C(=O)NC1CCCCCC1	237

Molecular target: T3, Cannabinoid receptor 2
Experiment: Agonist activity at human CB2 receptor expressed in CHO cell membranes after 90 mins by [35S]GTPgammaS binding assay
Assay type: functional
In short: (§2)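 Membranes (5 µg) of hCB2-expressing cells in 50 mM Tris-HCl, 3 mM MgCl₂, 0.2 mM EDTA, 100 mM NaCl, 0.5% fatty acid-free BSA, pH 7.4, with 10 µM GDP and 0.1 nM [³⁵S]GTPγS. Kept on ice, started by vehicle or compound, 90 min at 30 °C. Nonspecific binding with 10 µM GTPγS. Filtered on GF/B, radioactivity counted. At least three experiments in triplicate, mean ± SD.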

Structure (SMILES)	EC50 [nM]
O=C(NC1CCCCCC1)c1c(-c2ccccc2)ccn(Cc2ccc(F)cc2)c1=O	501
O=C(NC1CCCCCC1)c1c(-c2ccccc2)c(Br)cn(Cc2ccc(F)cc2)c1=O	316
COc1ccc(C(=O)c2c(C)n(CCN3CCOCC3)c3cc(I)ccc23)cc1	167
Cc1c(-c2ccccc2)cn(Cc2ccc(F)cc2)c(=O)c1C(=O)NC1CCCCCC1	12

Molecular target: T3, Cannabinoid receptor 2
Experiment: Agonist activity at human CB2 receptor expressed in CHO cell membranes after 90 mins by [35S]GTPgammaS binding assay relative to control
Assay type: functional
In short: as §2

Structure (SMILES)	Emax [%]
CCCCCCC(C)(C)c1ccc([C@@H]2C[C@H](O)CC[C@H]2CCCO)c(O)c1	196
O=C(NC1CCCCCC1)c1c(-c2ccccc2)ccn(Cc2ccc(F)cc2)c1=O	134
O=C(NC1CCCCCC1)c1c(-c2ccccc2)c(Br)cn(Cc2ccc(F)cc2)c1=O	176
COc1ccc(C(=O)c2c(C)n(CCN3CCOCC3)c3cc(I)ccc23)cc1	35
Cc1c(-c2ccccc2)cn(Cc2ccc(F)cc2)c(=O)c1C(=O)NC1CCCCCC1	39

Molecular target: T4, Fatty-acid amide hydrolase 1 (Homo sapiens, UniProt O00519)
T4 sequence (O00519 whole entry): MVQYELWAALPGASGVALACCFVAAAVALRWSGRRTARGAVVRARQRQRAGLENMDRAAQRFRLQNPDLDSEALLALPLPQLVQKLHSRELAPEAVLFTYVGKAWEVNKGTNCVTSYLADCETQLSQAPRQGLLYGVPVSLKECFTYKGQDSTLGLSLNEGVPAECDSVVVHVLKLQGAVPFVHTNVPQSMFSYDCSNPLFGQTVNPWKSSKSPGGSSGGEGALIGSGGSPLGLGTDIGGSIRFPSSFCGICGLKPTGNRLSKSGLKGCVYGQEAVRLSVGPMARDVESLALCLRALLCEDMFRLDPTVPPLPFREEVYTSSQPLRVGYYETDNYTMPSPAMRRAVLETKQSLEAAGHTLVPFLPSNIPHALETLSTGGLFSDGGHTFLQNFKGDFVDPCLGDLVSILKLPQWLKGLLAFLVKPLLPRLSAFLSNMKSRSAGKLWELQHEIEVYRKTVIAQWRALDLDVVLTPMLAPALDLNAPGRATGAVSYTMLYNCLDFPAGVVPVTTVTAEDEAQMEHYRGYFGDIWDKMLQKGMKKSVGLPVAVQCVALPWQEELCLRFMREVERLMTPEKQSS
Experiment: Inhibition of FAAH in human U937 cells using AEA containing [ethanolamine-1-3H]AEA as substrate preincubated for 30 mins followed by substrate addition and measured after 15 mins by liquid scintillation spectroscopic method
Assay type: cell-based
In short: as §1

Structure (SMILES)	IC50 [µM]
O=C(NC1CCCCCC1)c1c(-c2ccccc2)ccn(Cc2ccc(F)cc2)c1=O	> 10
O=C(NC1CCCCCC1)c1c(-c2ccccc2)c(Br)cn(Cc2ccc(F)cc2)c1=O	> 10
Cc1c(-c2ccccc2)cn(Cc2ccc(F)cc2)c(=O)c1C(=O)NC1CCCCCC1	0.07

Molecular target: T5, Monoacylglycerol lipase ABHD6 (Homo sapiens, UniProt Q9BV23)
T5 sequence (Q9BV23 whole entry): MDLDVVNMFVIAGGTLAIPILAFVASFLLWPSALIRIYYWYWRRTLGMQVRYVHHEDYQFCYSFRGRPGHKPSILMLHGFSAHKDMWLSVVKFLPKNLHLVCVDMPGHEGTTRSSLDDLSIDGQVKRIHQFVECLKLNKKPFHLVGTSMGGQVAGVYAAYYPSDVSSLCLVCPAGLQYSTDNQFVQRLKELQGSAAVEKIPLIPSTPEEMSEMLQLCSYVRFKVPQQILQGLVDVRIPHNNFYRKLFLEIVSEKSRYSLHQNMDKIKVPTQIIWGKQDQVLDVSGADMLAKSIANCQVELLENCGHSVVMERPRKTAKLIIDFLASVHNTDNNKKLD
Experiment: Inhibition of human ABHD6 expressed in HEK293 cells using 2-OG as substrate preincubated for 30 mins followed by substrate addition and measured after 5 mins by liquid scintillation spectroscopic method
Assay type: cell-based
In short: (§3)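 Homogenate (40 µg) of HEK293 cells stably transfected with hABHD6 or hABHD12, compound preincubated 30 min at 37 °C in […], 0.1% BSA, pH 7.6. DMSO vehicle; WWL70 10 µM or THL 20 µM as positive controls. 10 µM 2-OG added for 5 min at 37 °C, stopped with CHCl₃:MeOH. Aqueous phase counted; no-enzyme blanks and non-transfected HEK293 hydrolysis subtracted.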

Structure (SMILES)	IC50 [µM]
O=C(NC1CCCCCC1)c1c(-c2ccccc2)ccn(Cc2ccc(F)cc2)c1=O	> 10
O=C(NC1CCCCCC1)c1c(-c2ccccc2)c(Br)cn(Cc2ccc(F)cc2)c1=O	3
Cc1c(-c2ccccc2)cn(Cc2ccc(F)cc2)c(=O)c1C(=O)NC1CCCCCC1	> 10

Molecular target: T6, Lysophosphatidylserine lipase ABHD12 (Homo sapiens, UniProt Q8N2K0)
T6 sequence (Q8N2K0 whole entry): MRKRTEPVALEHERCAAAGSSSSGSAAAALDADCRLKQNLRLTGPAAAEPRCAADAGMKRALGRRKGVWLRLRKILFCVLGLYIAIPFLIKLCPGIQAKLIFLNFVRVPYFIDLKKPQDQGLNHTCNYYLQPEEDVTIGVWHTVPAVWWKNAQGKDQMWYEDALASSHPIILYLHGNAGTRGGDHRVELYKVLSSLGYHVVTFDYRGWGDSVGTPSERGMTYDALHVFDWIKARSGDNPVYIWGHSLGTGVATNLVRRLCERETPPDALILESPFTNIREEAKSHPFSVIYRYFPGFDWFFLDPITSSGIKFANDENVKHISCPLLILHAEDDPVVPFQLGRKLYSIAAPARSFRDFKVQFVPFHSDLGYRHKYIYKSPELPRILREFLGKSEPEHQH
Experiment: Inhibition of human ABHD12 expressed in HEK293 cells using 2-OG as substrate preincubated for 30 mins followed by substrate addition and measured after 5 mins by liquid scintillation spectroscopic method
Assay type: cell-based
In short: as §3

Structure (SMILES)	IC50 [µM]
O=C(NC1CCCCCC1)c1c(-c2ccccc2)ccn(Cc2ccc(F)cc2)c1=O	> 10
O=C(NC1CCCCCC1)c1c(-c2ccccc2)c(Br)cn(Cc2ccc(F)cc2)c1=O	> 10
Cc1c(-c2ccccc2)cn(Cc2ccc(F)cc2)c(=O)c1C(=O)NC1CCCCCC1	2.5

System: U-937
Experiment: Inhibition of [ethanolamine-1-3H]AEA/unlabeled AEA uptake in human U937 cells preincubated for 15 mins followed by [ethanolamine-1-3H]AEA/unlabeled AEA addition and measured after 15 mins by scintillation counting method
Assay type: functional, cell-based
In short: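 Intact U937 cells (0.5x10⁶ per sample) in RPMI, preincubated with compound for 15 min at 37 °C. Then 1 nM [ethanolamine-1-³H]AEA plus unlabeled AEA (final 100 nM) added for 15 min. Stopped by rapid filtration and ice-cold PBS/1% BSA washes, radioactivity counted. At least three experiments in triplicate, mean ± SD.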

Structure (SMILES)	IC50 [µM]
O=C(NC1CCCCCC1)c1c(-c2ccccc2)ccn(Cc2ccc(F)cc2)c1=O	> 10
O=C(NC1CCCCCC1)c1c(-c2ccccc2)c(Br)cn(Cc2ccc(F)cc2)c1=O	> 10

System: U-937
Experiment: Cytotoxicity against human U937 cells assessed as decrease in cell viability at 0.6 to 40 uM after 48 hrs by MTT assay
Assay type: functional, cell-based
In short: (§4)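 U251MG (EMEM, 10% FBS) or U937 (RPMI 1640, 10% FBS) cells plated at 4x10³/well for 24h, then exposed to compounds (0–40 µM) for 48 h at 37°C. MTT reduction, formazan read at 595 nm. Viability as % of untreated control. Five independent experiments in triplicate, mean ± SD, ANOVA with Bonferroni.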

Structure (SMILES)	Activity
COc1ccc(-c2cc(C(=O)NC3CCCCCC3)c(=O)n(Cc3ccc(F)cc3)c2)cc1	Active
O=C(NC1CCCCCC1)c1c(-c2ccccc2)ccn(Cc2ccc(F)cc2)c1=O	Active
Cc1c(-c2ccccc2)cn(Cc2ccc(F)cc2)c(=O)c1C(=O)NC1CCCCCC1	Active

System: U-251
Experiment: Cytotoxicity against human U251MG cells assessed as decrease in cell viability at 0.6 to 40 uM after 48 hrs by MTT assay
Assay type: functional, cell-based
In short: as §4

Structure (SMILES)	Activity
COc1ccc(-c2cc(C(=O)NC3CCCCCC3)c(=O)n(Cc3ccc(F)cc3)c2)cc1	inactive
O=C(NC1CCCCCC1)c1c(-c2ccccc2)ccn(Cc2ccc(F)cc2)c1=O	inactive
Cc1c(-c2ccccc2)cn(Cc2ccc(F)cc2)c(=O)c1C(=O)NC1CCCCCC1	inactive
